Measured values from ChEMBL document CHEMBL1123129, “Hypolipidemic activity of indan-1,3-dione derivatives in rodents” (J Med Chem, 1985).

Experiments:
[1] = test system: Rattus norvegicus; test: Compound was evaluated for the hypolipidemic activity at 20 mg/kg per day orally for 14 days on neutral lipids content in rat feces.; type: functional; settings: route oral
Outline: (§1)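 Male Sprague–Dawley rats were dosed orally for 14 days. Liver, small intestine and a 24-h fecal collection were lipid-extracted. Extracts were assayed for cholesterol (modified Liebermann–Burchard), triglyceride (enzymatic kit), neutral lipids, phospholipids and protein. Values are % of 1% CMC vehicle control, mean ± SD, N = 6.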

[2] = test system: Mus musculus; test: In Vivo effect for the hypolipidemic activity on phosphatidate phosphohydrolase in CF1 mice after 16 days administered orally at a dose of 10 mg/kg; type: organism-based; set-up: dose 10 mg/kg
Outline: (§2)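 CF1 male mice are dosed orally at 10–60 mg/kg per day for 16 days, with 1% CMC as the control vehicle. Liver is homogenized at 10% in 0.25 M sucrose + 0.001 M EDTA, pH 7.2. Enzymes are assayed by literature methods, with Lowry protein. Activity is given as % of control (X ± SD, N = 6), with p from Student's t test.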

[3] = test system: Rattus norvegicus; test: Compound was evaluated for the hypolipidemic activity at 20 mg/kg per day orally for 14 days on phospholipids content in rat HDL; type: functional; settings: route oral
Outline: (§3)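 Male Sprague–Dawley rats (~300 g) were dosed orally each day. Blood was drawn from the abdominal vein. Lipoprotein fractions (chylomicron, VLDL, LDL, HDL) were separated by the Hatch–Lees and Havel methods. Each fraction was assayed for cholesterol, triglyceride (enzymatic kit), neutral lipids, phospholipids and Lowry protein. Values are % of 1% CMC vehicle control, N = 6.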

[4] = test system: Rattus norvegicus; test: Compound was evaluated for the hypolipidemic activity at 20 mg/kg per day orally for 14 days on triglycerides content in rat HDL; type: functional; settings: route oral; outline: as §3
[5] = biological target: T1, 3-hydroxy-3-methylglutaryl-coenzyme A reductase (Mus musculus) (UniProt Q01237); test: In Vitro evaluation for the CF1 liver enzyme activity on HMG-CoA reductase at concentration 100 uM
T1 sequence (whole entry): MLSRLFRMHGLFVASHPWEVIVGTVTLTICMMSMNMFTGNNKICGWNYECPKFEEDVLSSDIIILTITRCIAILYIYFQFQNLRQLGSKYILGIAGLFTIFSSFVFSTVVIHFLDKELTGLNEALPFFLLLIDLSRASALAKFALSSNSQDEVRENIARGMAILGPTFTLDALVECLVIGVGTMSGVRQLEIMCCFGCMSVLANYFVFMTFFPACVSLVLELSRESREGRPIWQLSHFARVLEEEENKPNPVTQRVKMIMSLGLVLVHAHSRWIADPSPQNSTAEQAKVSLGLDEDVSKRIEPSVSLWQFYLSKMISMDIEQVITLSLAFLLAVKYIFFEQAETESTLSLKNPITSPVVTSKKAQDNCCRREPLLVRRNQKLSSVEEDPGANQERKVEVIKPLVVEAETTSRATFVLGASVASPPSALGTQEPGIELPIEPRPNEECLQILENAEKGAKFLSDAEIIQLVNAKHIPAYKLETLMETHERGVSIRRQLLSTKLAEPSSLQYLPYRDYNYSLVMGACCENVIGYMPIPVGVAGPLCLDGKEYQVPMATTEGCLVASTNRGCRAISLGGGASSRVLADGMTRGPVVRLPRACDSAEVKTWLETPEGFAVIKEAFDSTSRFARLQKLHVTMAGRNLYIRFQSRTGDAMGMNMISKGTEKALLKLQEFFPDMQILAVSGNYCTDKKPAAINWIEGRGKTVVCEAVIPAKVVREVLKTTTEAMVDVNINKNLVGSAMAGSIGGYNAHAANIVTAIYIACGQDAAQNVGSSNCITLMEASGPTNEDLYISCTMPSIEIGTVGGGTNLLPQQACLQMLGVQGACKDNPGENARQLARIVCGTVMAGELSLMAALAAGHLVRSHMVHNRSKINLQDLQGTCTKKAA
Outline: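 Liver was taken from CF1 male mice and made into 10% homogenates, which were incubated with test compound at 50, 100 or 200 µM. Each enzyme was assayed by its literature method, and protein was measured by Lowry. N = 6. Activity is expressed as % of untreated control ± SD.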

[6] = test system: Rattus norvegicus; test: Compound was evaluated for the hypolipidemic activity at 20 mg/kg per day orally for 14 days on protein content in rat liver; type: functional; settings: route oral; outline: as §1
[7] = test system: Rattus norvegicus; test: Compound was evaluated for the hypolipidemic activity at 20 mg/kg per day orally for 14 days on lipid content in rat small intestine.; type: functional; settings: route oral; outline: as §1
[8] = test system: Rattus norvegicus; test: Compound was evaluated for the hypolipidemic activity at 20 mg/kg per day orally for 14 days on triglycerides content in rat lipoprotein chylomicron; p</=0.001; type: functional; settings: route oral; outline: as §3
[9] = test system: Rattus norvegicus; test: Compound was evaluated for the hypolipidemic activity in Sprague-Dawley rats at a dose of 20 mg/kg orally for Serum triglyceride at 16th day; type: functional; settings: route oral
Outline: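 Sprague–Dawley male rats (~350 g) received 20 mg/kg per day orally, with 1% CMC as the vehicle control; N = 6. Tail-vein blood was taken between 8:00 and 9:30 a.m. on days 9 and 16 and spun for 3 min to obtain serum. Cholesterol was measured by a modified Liebermann–Burchard reaction and triglyceride by kit. Values are % control ± SD; significance by Student's t test.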

[10] = biological target: T2, Sterol O-acyltransferase 1 (Mus musculus) (UniProt Q61263); test: In Vivo effect for the hypolipidemic activity on Acyl-COA cholesterol acyltransferase in CF1 mice after 16 days of oral administration at a dose of 20 mg/kg; type: functional, organism-based; set-up: dose 20 mg/kg; outline: as §2
T2 sequence (whole entry): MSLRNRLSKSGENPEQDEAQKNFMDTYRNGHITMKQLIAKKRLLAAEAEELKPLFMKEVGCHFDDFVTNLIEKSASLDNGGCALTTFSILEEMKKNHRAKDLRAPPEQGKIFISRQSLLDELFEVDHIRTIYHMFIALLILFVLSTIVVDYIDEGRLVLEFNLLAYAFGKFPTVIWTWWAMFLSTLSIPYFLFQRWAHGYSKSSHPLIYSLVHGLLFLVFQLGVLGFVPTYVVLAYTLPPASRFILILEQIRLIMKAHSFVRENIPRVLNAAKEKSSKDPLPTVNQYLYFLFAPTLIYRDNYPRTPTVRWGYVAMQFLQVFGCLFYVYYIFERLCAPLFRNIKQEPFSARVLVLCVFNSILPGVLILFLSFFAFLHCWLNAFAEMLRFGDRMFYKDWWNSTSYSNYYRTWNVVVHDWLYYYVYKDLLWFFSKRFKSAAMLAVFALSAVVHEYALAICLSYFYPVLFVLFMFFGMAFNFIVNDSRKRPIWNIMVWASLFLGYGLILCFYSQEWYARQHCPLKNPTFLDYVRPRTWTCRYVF

COc1ccc(C2C(=O)c3ccccc3C2=O)cc1 [ANISINDIONE]
Control [1]: 101% | Control [2]: 53% | Control [3]: 87% | Control [4]: 59% | Control [5]: 109% | Control [6]: 100% | Control [7]: 100% | Control [8]: 72% | Control [9]: 59% | Control [10]: 48%
